Target: T1, Kallikrein-12 (Homo sapiens, UniProt Q9UKR0)
T1 sequence (Q9UKR0 whole entry): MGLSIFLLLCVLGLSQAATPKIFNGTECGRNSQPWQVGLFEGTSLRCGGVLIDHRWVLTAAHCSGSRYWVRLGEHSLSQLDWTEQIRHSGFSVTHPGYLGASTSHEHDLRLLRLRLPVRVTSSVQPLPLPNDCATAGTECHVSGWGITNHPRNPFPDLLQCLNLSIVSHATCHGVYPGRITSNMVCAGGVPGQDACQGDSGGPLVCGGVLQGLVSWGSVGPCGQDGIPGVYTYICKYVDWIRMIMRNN
Assay: Inhibition of kallikrein-12 (unknown origin)
Details: not given
`CC1=C(C#N)[C@@H](c2ccc(C#N)cc2S(C)(=O)=O)N(C)C(=O)N1c1cccc(C(F)(F)F)c1` showed an IC50 of over 30 µM.

Target: Coagulation factor IX (Homo sapiens, UniProt P00740)
Sequence (P00740 47-191 limits assumed): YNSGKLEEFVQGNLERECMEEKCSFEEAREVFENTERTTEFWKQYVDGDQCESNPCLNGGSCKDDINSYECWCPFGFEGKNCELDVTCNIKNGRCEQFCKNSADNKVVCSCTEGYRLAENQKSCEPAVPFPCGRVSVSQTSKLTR
Sequence (P00740 227-461 limits assumed): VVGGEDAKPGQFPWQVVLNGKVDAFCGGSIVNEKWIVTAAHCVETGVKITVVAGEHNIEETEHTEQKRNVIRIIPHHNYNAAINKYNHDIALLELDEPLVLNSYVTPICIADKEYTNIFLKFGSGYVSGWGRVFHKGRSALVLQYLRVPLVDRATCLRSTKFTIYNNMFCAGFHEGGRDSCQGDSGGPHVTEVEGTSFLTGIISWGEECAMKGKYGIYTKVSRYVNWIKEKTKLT
Assay: Inhibition of FIXa (unknown origin)
Details: not given
Work on `CC1=C(C#N)[C@@H](c2ccc(C#N)cc2S(C)(=O)=O)N(C)C(=O)N1c1cccc(C(F)(F)F)c1` yielded an IC50 of over 30 µM.

Target: Kallikrein-4 (Homo sapiens, UniProt Q9Y5K2)
Sequence (Q9Y5K2 whole entry): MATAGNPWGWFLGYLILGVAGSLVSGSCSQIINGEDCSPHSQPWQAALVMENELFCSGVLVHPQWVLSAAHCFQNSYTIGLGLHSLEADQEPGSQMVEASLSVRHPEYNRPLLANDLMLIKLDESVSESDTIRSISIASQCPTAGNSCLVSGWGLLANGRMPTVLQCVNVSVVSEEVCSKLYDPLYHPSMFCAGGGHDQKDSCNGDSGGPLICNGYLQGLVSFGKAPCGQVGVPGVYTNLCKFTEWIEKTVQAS
Assay: Inhibition of kallikrein-4 (unknown origin)
Details: not given
With `CC1=C(C#N)[C@@H](c2ccc(C#N)cc2S(C)(=O)=O)N(C)C(=O)N1c1cccc(C(F)(F)F)c1` the IC50 was over 30 µM.

Test system: not listed separately
Assay: Apparent volume of distribution at steady state in rat at 0.3 mg/kg, po administered via gavage or 0.84 mg/kg, iv administered via infusion for 0.25 to 2 hrs by LC-MS/MS analysis
Type: ADME, organism-based
Details: in vivo
For `CC1=C(C#N)[C@@H](c2ccc(C#N)cc2S(C)(=O)=O)N(C)C(=O)N1c1cccc(C(F)(F)F)c1`, the “Vdss(app)” value was 5.8 L/kg.

Target: T2, Cathepsin G (Homo sapiens, UniProt P08311)
T2 sequence (P08311 whole entry): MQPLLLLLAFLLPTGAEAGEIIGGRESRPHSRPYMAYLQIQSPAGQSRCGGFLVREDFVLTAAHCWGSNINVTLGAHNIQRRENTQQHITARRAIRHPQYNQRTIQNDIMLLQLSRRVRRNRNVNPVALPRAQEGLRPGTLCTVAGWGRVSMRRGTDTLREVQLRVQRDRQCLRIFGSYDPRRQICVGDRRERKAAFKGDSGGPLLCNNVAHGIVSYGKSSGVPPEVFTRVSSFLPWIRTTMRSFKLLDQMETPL
Assay: Inhibition of cathepsin G (unknown origin)
Details: not given
Molecule `CC1=C(C#N)[C@@H](c2ccc(C#N)cc2S(C)(=O)=O)N(C)C(=O)N1c1cccc(C(F)(F)F)c1` has an IC50 of over 30 µM.

Target: Plasma kallikrein (Homo sapiens, UniProt P03952)
Sequence (P03952 20-390 limits assumed): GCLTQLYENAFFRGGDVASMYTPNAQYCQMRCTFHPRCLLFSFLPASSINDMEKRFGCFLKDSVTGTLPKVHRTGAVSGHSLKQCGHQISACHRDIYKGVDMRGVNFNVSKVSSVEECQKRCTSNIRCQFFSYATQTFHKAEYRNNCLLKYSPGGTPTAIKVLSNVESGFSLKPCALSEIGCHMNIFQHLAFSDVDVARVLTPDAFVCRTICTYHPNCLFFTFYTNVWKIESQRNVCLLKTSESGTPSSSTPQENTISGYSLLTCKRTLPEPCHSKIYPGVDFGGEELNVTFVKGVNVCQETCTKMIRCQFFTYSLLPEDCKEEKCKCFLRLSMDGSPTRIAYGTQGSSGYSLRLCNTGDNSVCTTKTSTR
Sequence (P03952 391-638 limits assumed): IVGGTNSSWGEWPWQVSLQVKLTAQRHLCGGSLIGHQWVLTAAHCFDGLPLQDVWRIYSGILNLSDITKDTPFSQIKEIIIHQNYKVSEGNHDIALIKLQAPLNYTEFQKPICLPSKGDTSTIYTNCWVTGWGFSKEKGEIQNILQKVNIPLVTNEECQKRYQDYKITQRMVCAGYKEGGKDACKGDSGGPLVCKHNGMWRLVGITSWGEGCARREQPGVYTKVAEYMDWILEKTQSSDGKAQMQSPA
Assay: Inhibition of kallikrein-B1 (unknown origin)
Details: not given
`CC1=C(C#N)[C@@H](c2ccc(C#N)cc2S(C)(=O)=O)N(C)C(=O)N1c1cccc(C(F)(F)F)c1` gave an IC50 of over 30 µM.

Target: Dipeptidyl peptidase 2 (Homo sapiens, UniProt Q9UHL4)
Assay: Inhibition of DPP2 (unknown origin)
Details: not given
`CC1=C(C#N)[C@@H](c2ccc(C#N)cc2S(C)(=O)=O)N(C)C(=O)N1c1cccc(C(F)(F)F)c1` gave an IC50 of over 30 µM.

Target: Cytochrome P450 3A4 (Homo sapiens, UniProt P08684)
Sequence (P08684 whole entry): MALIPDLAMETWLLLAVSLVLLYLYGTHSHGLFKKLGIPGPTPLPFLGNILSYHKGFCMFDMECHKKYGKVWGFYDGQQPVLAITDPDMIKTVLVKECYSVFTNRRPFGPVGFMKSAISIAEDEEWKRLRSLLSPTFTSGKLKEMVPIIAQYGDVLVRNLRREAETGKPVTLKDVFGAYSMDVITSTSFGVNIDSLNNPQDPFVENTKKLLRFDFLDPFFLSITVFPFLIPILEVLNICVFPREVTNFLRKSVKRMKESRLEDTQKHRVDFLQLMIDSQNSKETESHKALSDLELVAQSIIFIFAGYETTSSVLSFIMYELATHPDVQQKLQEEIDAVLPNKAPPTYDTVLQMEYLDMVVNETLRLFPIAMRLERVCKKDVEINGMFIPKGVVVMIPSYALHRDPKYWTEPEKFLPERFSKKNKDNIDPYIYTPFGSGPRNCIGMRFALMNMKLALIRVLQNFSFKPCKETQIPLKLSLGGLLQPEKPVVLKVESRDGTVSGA
Assay: Inhibition of CYP3A4 in human pooled liver microsomes using midazolam as substrate measured after 10 to 20 mins by LC-MS/MS analysis
Details: not given
`CC1=C(C#N)[C@@H](c2ccc(C#N)cc2S(C)(=O)=O)N(C)C(=O)N1c1cccc(C(F)(F)F)c1` gave an IC50 of over 50 µM.

Target: T3, Coagulation factor VII (Homo sapiens, UniProt P08709)
T3 sequence (P08709 whole entry): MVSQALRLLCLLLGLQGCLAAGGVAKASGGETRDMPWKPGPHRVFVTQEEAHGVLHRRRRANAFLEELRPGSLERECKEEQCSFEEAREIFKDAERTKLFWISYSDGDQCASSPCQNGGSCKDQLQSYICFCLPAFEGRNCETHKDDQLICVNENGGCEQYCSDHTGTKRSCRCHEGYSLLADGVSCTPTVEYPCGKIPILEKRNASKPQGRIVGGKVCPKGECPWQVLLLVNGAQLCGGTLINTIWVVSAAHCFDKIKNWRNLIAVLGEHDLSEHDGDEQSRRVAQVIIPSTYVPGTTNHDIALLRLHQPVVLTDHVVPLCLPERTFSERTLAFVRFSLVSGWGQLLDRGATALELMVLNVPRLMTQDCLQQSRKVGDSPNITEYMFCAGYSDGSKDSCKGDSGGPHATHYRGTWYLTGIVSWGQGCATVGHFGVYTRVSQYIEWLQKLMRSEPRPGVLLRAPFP
Assay: Inhibition of FVIIa (unknown origin)
Details: not given
`CC1=C(C#N)[C@@H](c2ccc(C#N)cc2S(C)(=O)=O)N(C)C(=O)N1c1cccc(C(F)(F)F)c1` showed an IC50 of over 30 µM.

Test system: not listed separately
Assay: Half life in rat at 0.3 mg/kg, po administered via gavage or 0.84 mg/kg, iv administered via infusion for 0.25 to 2 hrs by LC-MS/MS analysis
Type: ADME, organism-based
Details: in vivo
With `CC1=C(C#N)[C@@H](c2ccc(C#N)cc2S(C)(=O)=O)N(C)C(=O)N1c1cccc(C(F)(F)F)c1` the t1/2 was 8.5 h.

Target: Kallikrein-1 (Homo sapiens, UniProt P06870)
Sequence (P06870 whole entry): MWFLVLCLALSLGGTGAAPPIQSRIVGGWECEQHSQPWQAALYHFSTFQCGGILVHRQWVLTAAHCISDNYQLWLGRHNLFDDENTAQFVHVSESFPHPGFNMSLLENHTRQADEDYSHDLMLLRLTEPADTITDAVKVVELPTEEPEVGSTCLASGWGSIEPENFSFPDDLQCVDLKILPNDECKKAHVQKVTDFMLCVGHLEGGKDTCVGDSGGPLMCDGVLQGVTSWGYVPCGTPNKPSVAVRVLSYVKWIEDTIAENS
Assay: Inhibition of kallikrein-1 (unknown origin)
Details: not given
`CC1=C(C#N)[C@@H](c2ccc(C#N)cc2S(C)(=O)=O)N(C)C(=O)N1c1cccc(C(F)(F)F)c1` gave an IC50 of over 30 µM.

Target: Trypsin (Homo sapiens, UniProt P07477+P07478+P35030)
Assay: Inhibition of trypsin (unknown origin)
Type: protein assay
Details: not given
With `CC1=C(C#N)[C@@H](c2ccc(C#N)cc2S(C)(=O)=O)N(C)C(=O)N1c1cccc(C(F)(F)F)c1` the IC50 was over 30 µM.

Target: Cytochrome P450 2C9 (Homo sapiens, UniProt P11712)
Sequence (P11712 whole entry): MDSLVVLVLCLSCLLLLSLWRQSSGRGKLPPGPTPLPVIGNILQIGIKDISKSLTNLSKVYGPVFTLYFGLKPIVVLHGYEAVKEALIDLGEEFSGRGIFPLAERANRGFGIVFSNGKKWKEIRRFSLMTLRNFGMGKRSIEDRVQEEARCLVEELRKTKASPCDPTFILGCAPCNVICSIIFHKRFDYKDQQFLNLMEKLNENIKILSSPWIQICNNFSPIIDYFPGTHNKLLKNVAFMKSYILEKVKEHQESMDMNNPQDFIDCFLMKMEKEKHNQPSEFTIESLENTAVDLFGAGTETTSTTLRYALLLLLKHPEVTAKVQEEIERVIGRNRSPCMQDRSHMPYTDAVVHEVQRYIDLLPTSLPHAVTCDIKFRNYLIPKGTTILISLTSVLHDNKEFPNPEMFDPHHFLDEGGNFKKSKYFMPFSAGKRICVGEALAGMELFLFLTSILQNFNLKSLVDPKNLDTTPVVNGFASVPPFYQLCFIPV
Assay: Inhibition of CYP2C9 in human pooled liver microsomes using diclofenac as substrate measured after 10 to 20 mins by LC-MS/MS analysis
Type: ADME, Microsome
Details: not given
In short: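 Pooled human liver microsomes were preincubated at 37°C for 10–20 min. […] Acetonitrile with internal standard stopped the reaction. Metabolite was measured by LC-MS/MS against a no-inhibitor reference, and IC50 was calculated.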
Work on `CC1=C(C#N)[C@@H](c2ccc(C#N)cc2S(C)(=O)=O)N(C)C(=O)N1c1cccc(C(F)(F)F)c1` yielded an IC50 of over 50 µM.

Test system: not listed separately
Assay: Plasma clearance in rat at 0.3 mg/kg, po administered via gavage or 0.84 mg/kg, iv administered via infusion for 0.25 to 2 hrs by LC-MS/MS analysis
Type: ADME, organism-based
Details: in vivo
For `CC1=C(C#N)[C@@H](c2ccc(C#N)cc2S(C)(=O)=O)N(C)C(=O)N1c1cccc(C(F)(F)F)c1`, the CL was 8.3 mL/min/kg.

Test system: not listed separately
Assay: Oral bioavailability in rat at 0.3 mg/kg administered via gavage by LC-MS/MS analysis
Type: ADME, organism-based
Details: in vivo
Work on `CC1=C(C#N)[C@@H](c2ccc(C#N)cc2S(C)(=O)=O)N(C)C(=O)N1c1cccc(C(F)(F)F)c1` yielded an F of 63%.

Target: T4, Kallikrein-5 (Homo sapiens, UniProt Q9Y337)
T4 sequence (Q9Y337 whole entry): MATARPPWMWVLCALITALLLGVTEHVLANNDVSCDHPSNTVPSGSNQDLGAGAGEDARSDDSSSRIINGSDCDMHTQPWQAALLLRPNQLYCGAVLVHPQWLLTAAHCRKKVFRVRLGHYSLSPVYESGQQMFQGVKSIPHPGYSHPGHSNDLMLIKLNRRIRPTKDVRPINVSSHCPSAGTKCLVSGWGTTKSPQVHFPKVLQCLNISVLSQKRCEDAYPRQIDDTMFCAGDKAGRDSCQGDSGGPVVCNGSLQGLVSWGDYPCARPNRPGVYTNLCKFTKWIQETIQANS
Assay: Inhibition of kallikrein-5 (unknown origin)
Details: not given
Work on `CC1=C(C#N)[C@@H](c2ccc(C#N)cc2S(C)(=O)=O)N(C)C(=O)N1c1cccc(C(F)(F)F)c1` yielded an IC50 of over 30 µM.

Target: T5, Chymase (Homo sapiens, UniProt P23946)
T5 sequence (P23946 whole entry): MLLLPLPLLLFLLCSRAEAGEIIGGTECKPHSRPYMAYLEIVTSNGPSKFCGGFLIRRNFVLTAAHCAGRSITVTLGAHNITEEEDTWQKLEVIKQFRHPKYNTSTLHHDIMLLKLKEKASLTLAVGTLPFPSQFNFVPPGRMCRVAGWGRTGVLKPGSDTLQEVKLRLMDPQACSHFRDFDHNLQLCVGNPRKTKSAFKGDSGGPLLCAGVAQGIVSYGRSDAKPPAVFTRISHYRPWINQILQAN
Assay: Inhibition of chymase (unknown origin)
Details: not given
Molecule `CC1=C(C#N)[C@@H](c2ccc(C#N)cc2S(C)(=O)=O)N(C)C(=O)N1c1cccc(C(F)(F)F)c1` has an IC50 of over 30 µM.

Target: Coagulation factor XI (Homo sapiens, UniProt P03951)
Sequence (P03951 19-387 limits assumed): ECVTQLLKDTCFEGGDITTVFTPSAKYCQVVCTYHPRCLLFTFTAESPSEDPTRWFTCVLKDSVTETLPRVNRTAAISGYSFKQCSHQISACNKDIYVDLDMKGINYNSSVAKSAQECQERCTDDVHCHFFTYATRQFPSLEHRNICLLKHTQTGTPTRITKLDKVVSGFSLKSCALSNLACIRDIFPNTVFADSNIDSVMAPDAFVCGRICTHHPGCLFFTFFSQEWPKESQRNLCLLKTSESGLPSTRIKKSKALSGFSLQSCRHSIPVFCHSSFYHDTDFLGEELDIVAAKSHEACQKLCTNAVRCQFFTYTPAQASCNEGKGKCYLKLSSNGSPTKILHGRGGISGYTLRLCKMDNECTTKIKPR
Sequence (P03951 388-625 limits assumed): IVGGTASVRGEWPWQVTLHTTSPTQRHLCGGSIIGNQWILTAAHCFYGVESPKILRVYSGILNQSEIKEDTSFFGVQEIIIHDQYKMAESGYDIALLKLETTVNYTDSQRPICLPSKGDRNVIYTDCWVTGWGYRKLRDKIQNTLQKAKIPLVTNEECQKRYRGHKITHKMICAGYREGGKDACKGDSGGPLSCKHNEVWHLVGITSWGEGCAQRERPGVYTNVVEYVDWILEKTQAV
Assay: Inhibition of FXIa (unknown origin)
Details: not given
For `CC1=C(C#N)[C@@H](c2ccc(C#N)cc2S(C)(=O)=O)N(C)C(=O)N1c1cccc(C(F)(F)F)c1`, the IC50 was over 30 µM.

Target: Kallikrein-7 (Homo sapiens, UniProt P49862)
Sequence (P49862 whole entry): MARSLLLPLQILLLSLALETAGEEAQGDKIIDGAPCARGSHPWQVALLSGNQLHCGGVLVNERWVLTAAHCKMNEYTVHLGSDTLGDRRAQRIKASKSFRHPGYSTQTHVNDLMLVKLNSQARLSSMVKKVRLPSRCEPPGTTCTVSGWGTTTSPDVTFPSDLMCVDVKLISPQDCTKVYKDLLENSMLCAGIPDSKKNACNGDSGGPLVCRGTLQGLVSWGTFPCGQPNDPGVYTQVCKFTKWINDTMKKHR
Assay: Inhibition of kallikrein-7 (unknown origin)
Details: not given
With `CC1=C(C#N)[C@@H](c2ccc(C#N)cc2S(C)(=O)=O)N(C)C(=O)N1c1cccc(C(F)(F)F)c1` the IC50 was over 30 µM.

Target: Dipeptidyl peptidase 4 (Homo sapiens, UniProt P27487)
Sequence (P27487 whole entry): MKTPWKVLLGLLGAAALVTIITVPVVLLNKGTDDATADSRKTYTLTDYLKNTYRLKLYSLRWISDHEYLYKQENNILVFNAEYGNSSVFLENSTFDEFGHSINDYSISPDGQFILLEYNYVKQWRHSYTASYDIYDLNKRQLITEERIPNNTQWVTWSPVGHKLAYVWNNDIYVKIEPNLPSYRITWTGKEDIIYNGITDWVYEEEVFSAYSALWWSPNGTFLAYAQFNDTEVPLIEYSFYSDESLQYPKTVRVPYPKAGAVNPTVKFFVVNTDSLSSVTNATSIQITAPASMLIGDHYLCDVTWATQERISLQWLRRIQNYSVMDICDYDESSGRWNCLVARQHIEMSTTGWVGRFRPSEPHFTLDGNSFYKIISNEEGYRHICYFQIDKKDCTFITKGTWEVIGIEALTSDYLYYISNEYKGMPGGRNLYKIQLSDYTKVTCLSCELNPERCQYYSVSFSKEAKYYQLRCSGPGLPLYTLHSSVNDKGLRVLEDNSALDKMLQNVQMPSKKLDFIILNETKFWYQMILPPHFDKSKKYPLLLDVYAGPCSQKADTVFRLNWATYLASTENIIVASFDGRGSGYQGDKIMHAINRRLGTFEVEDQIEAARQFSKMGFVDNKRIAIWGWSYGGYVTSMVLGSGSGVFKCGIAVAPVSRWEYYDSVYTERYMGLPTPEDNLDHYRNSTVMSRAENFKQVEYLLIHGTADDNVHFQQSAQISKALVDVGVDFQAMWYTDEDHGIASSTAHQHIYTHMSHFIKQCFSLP
Assay: Inhibition of DPP4 (unknown origin)
Details: not given
In the case of `CC1=C(C#N)[C@@H](c2ccc(C#N)cc2S(C)(=O)=O)N(C)C(=O)N1c1cccc(C(F)(F)F)c1`, the IC50 is reported as over 30 µM.

Target: Plasminogen (Homo sapiens, UniProt P00747)
Sequence (P00747 97-580 limits assumed): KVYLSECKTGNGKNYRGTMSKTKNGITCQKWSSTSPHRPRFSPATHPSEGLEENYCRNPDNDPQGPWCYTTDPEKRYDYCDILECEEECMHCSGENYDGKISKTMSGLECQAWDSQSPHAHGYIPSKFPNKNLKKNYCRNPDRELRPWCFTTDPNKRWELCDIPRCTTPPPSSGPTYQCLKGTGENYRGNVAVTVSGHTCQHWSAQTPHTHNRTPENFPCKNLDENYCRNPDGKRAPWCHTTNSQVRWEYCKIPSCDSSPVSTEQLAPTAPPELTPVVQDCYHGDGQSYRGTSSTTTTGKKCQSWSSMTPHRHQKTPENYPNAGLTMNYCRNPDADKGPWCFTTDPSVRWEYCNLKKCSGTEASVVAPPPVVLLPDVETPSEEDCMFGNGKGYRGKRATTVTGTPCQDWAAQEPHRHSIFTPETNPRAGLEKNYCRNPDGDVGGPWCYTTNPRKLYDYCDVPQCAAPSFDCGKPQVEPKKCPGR
Sequence (P00747 581-810 limits assumed): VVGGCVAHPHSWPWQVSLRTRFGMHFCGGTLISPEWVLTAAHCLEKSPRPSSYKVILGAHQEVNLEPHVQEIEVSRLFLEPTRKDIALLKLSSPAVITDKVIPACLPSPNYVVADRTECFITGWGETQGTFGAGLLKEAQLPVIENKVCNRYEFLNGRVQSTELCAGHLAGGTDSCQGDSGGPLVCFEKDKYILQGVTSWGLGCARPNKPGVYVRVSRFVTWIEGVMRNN
Assay: Inhibition of plasmin (unknown origin)
Details: not given
Work on `CC1=C(C#N)[C@@H](c2ccc(C#N)cc2S(C)(=O)=O)N(C)C(=O)N1c1cccc(C(F)(F)F)c1` yielded an IC50 of over 30 µM.

Target: Chymotrypsin (Homo sapiens, UniProt Q99895+P17538+P40313+Q6GPI1)
Assay: Inhibition of chymotrypsin (unknown origin)
Type: protein assay
Details: not given
With `CC1=C(C#N)[C@@H](c2ccc(C#N)cc2S(C)(=O)=O)N(C)C(=O)N1c1cccc(C(F)(F)F)c1` the IC50 was over 30 µM.

Target: T6, Prolyl endopeptidase FAP (Homo sapiens, UniProt Q12884)
T6 sequence (Q12884 whole entry): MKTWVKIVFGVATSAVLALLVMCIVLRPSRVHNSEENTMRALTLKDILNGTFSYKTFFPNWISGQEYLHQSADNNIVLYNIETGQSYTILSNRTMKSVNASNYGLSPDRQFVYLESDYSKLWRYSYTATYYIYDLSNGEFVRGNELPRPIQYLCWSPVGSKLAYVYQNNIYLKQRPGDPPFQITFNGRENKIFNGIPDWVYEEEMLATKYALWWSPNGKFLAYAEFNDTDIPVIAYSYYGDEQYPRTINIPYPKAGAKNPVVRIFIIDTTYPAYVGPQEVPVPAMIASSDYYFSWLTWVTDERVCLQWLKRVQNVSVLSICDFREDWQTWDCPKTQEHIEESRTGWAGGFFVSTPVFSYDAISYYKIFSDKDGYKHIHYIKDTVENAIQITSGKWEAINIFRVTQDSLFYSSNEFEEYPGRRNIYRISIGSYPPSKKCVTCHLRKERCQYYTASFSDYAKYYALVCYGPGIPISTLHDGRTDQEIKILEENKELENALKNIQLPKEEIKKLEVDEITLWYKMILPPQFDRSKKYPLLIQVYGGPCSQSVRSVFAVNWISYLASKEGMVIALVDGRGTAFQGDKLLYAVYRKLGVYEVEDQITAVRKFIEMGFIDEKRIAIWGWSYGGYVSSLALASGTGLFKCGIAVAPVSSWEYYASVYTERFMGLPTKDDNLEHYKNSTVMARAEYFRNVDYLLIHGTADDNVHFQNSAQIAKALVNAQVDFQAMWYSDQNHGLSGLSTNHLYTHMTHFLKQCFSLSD
Assay: Inhibition of FAP (unknown origin)
Details: not given
`CC1=C(C#N)[C@@H](c2ccc(C#N)cc2S(C)(=O)=O)N(C)C(=O)N1c1cccc(C(F)(F)F)c1` gave an IC50 of over 30 µM.

Reference: ChEMBL document CHEMBL5653621, “Freezing the Bioactive Conformation to Boost Potency: The Identification of BAY 85-8501, a Selective and Potent Inhibitor of Human Neutrophil Elastase for Pulmonary Diseases” (ChemMedChem, 2015)
